Measurements as given in ChEMBL document CHEMBL4017453, “Design, synthesis and optimization of bis-amide derivatives as CSF1R inhibitors” (Bioorg Med Chem Lett, 2017).
Converted amounts (≈) assume the structure as drawn. The source made the active and inactive calls. The rule behind the calls is not given here.

What was measured:
[1] = Growth inhibition of mouse BMMC at 1 uM after 72 hrs by CellTiter-Glo luminescent assay relative to control; format: functional; conditions: read-out: GI
Summary of the method: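 Cell viability in primary mouse bone marrow-derived macrophages, which depend on CSF1 for survival; inhibition measured at 1 single concentration.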

[2] = target: Mast/stem cell growth factor receptor Kit (Homo sapiens, UniProt P10721); assay: Inhibition of human c-Kit using poly[Glu:Tyr] (4:1) as substrate measured after 2 hrs in presence of [33gammaP]ATP by […] ion exchange chromatographic method
Summary of the method: (§1)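 Radiometric kinase assay: enzyme incubated with [γ-33P]-ATP and peptide substrate; IC50 curves fitted per compound. Selectivity expressed as c-Kit IC50 over CSF1R IC50.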

RAW264.7 = assay: Growth inhibition of mouse RAW264.7 cells at 1 uM after 72 hrs by CellTiter-Glo luminescent assay relative to control; format: functional; conditions: for inhibition of growth at 1 µM: RAW264.7, 72 h, read-out: GI
[3] = AUC (0 to last) in CD-1 mouse at 10 mg/kg, po; format: ADME, organism-based; design: dose 10 mg/kg, route oral, time 0 - last; conditions: in vivo
Summary of the method: (§2)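 Mice given a single IV dose (2 mg/kg) or oral dose (10 mg/kg); plasma levels followed over time. AUClast taken from time 0 to last quantifiable concentration; Cmax and Tmax read from observed profile; CL is systemic clearance and Vss volume at steady state, both from IV; oral bioavailability derived from PO versus IV exposure.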

[4] = Terminal half life in CD-1 mouse at 2 mg/kg, iv; format: ADME, organism-based; conditions: in vivo, read-out: beta t1/2 (converted); summary of the method: as §2
[5] = AUC (0 to last) in CD-1 mouse at 2 mg/kg, iv; format: ADME, organism-based; design: dose 2 mg/kg, time 0 - last, route intravenous; conditions: in vivo; summary of the method: as §2
[6] = Tmax in CD-1 mouse at 10 mg/kg, po; format: ADME, organism-based; conditions: in vivo; summary of the method: as §2
[7] = Cmax in CD-1 mouse plasma at 10 mg/kg, po; format: ADME, organism-based; design: dose 10 mg/kg, route oral; summary of the method: as §2
[8] = Apparent permeability from apical to basolateral side in human Caco2 cells at 10 uM incubated for 60 mins by LC-MS/MS analysis; format: ADME, cell-based, Caco-2; conditions: for Papp A→B at 1 h, 10 µM: Caco-2
Summary of the method: (§3)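 Caco2 monolayer permeability measured in apical-to-basolateral and basolateral-to-apical directions; mean Papp with SD reported, efflux ratio calculated from the two directions.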

[9] = Stability in human liver microsomes assessed as compound remaining at 1 uM after 30 mins in presence of NADPH by LC/MS/MS analysis; format: ADME, microsome; conditions: read-out: Stability
Summary of the method: (§4)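 Metabolic stability in human or mouse liver microsomes supplemented with NADPH; reported as percent of parent remaining relative to time-zero control.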

[10] = Stability in mouse liver microsomes assessed as compound remaining at 1 uM after 30 mins in presence of NADPH by LC/MS/MS analysis; format: ADME, microsome; conditions: read-out: Stability; summary of the method: as §4
[11] = Volume of distribution at steady state in CD-1 mouse at 2 mg/kg, iv; format: ADME, organism-based; conditions: in vivo, read-out: Vdss; summary of the method: as §2
[12] = Apparent permeability from basolateral to apical side in human Caco2 cells at 10 uM incubated for 60 mins by LC-MS/MS analysis; format: ADME, cell-based, Caco-2; conditions: for Papp B→A at 1 h, 10 µM: Caco-2; summary of the method: as §3
[13] = Cmax in CD-1 mouse plasma at 2 mg/kg, iv; format: ADME, organism-based; design: dose 2 mg/kg, route intravenous; summary of the method: as §2
[14] = Oral bioavailability in CD-1 mouse at 10 mg/kg; format: ADME, organism-based; conditions: in vivo; summary of the method: as §2
[15] = Systemic clearance in CD-1 mouse at 2 mg/kg, iv; format: ADME, organism-based; conditions: in vivo; summary of the method: as §2
[16] = Terminal half life in CD-1 mouse at 10 mg/kg, po; format: ADME, organism-based; conditions: in vivo, read-out: beta t1/2 (converted); summary of the method: as §2
[17] = Stability in mouse plasma assessed as compound remaining at 1 uM after 4 hrs by LC/MS/MS analysis; format: ADME, cell-free; conditions: read-out: Stability
Summary of the method: (§5)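 Test article incubated 4 h in human or mouse plasma to probe amidase hydrolysis; percent parent remaining versus time-zero control.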

[18] = Stability in human plasma assessed as compound remaining at 1 uM after 4 hrs by LC/MS/MS analysis; format: ADME, cell-free; conditions: read-out: Stability; summary of the method: as §5
[19] = Clearance in iv dosed mouse; format: ADME, organism-based; conditions: in vivo; summary of the method: as §2
Liver [20] = assay: Drug metabolism in mouse liver microsomes assessed as demethylation by measuring N-(4-methyl-3-(3-(1-methyl-1H-pyrazol-4-yl)benzamido)phenyl)-4-(piperazin-1-ylmethyl)-3-(trifluoromethyl)benzamide level at 10 uM measured after 1 hr in presence of NADPH; format: ADME, microsome
[21] = Kinetic solubility of the compound in PBS buffer at pH 7.4 at […] after 1 hr by nephelometry; format: physicochemical; conditions: read-out: Kinetic_solubility
Summary of the method: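 Kinetic solubility determined in isotonic phosphate buffer.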

[22] = target: Macrophage colony-stimulating factor 1 receptor (Homo sapiens, UniProt P07333); assay: Inhibition of human CSF1R using poly[Glu:Tyr] (4:1) as substrate incubated for 2 hrs in presence of [33gammaP]ATP by P81 ion exchange chromatographic method
Homo sapiens = species on record: Homo sapiens; assay: Selectivity ratio of IC50 for human c-Kit to IC50 for human CSF1R; summary of the method: as §1
Liver [23] = assay: Drug level in mouse liver microsomes treated with N-(4-methyl-3-(3-(1-methyl-1H-pyrazol-4-yl)benzamido)phenyl)-4-((4-methylpiperazin-1-yl)methyl)-3-(trifluoromethyl)benzamide at 10 uM measured after 1 hr in presence of NADPH; format: ADME, microsome

Chain of Mast/stem cell growth factor receptor Kit (P10721 whole entry): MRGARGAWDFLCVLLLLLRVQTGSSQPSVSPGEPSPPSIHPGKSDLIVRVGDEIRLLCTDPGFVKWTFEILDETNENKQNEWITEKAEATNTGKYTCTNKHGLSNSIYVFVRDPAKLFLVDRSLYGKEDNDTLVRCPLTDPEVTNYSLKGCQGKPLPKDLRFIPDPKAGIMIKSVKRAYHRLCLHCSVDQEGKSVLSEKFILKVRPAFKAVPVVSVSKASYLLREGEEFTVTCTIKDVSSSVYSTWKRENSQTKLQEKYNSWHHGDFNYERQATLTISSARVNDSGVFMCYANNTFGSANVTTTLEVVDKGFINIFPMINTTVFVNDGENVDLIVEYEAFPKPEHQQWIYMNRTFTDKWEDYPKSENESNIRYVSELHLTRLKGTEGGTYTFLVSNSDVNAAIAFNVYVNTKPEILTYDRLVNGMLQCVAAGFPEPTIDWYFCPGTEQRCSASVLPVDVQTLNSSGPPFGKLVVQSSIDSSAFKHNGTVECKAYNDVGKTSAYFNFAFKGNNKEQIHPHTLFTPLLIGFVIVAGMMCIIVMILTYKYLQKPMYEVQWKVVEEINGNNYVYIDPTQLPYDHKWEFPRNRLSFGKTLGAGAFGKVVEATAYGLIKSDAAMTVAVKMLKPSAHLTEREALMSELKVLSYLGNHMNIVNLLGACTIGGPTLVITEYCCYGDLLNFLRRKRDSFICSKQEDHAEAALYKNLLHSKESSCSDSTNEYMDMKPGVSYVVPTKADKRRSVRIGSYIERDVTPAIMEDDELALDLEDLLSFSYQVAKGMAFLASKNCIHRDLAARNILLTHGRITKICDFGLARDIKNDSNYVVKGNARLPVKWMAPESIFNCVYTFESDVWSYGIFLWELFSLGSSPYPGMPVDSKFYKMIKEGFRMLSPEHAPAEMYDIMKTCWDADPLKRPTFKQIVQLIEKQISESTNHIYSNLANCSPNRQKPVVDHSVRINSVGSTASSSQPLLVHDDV
Chain of Macrophage colony-stimulating factor 1 receptor (P07333 whole entry): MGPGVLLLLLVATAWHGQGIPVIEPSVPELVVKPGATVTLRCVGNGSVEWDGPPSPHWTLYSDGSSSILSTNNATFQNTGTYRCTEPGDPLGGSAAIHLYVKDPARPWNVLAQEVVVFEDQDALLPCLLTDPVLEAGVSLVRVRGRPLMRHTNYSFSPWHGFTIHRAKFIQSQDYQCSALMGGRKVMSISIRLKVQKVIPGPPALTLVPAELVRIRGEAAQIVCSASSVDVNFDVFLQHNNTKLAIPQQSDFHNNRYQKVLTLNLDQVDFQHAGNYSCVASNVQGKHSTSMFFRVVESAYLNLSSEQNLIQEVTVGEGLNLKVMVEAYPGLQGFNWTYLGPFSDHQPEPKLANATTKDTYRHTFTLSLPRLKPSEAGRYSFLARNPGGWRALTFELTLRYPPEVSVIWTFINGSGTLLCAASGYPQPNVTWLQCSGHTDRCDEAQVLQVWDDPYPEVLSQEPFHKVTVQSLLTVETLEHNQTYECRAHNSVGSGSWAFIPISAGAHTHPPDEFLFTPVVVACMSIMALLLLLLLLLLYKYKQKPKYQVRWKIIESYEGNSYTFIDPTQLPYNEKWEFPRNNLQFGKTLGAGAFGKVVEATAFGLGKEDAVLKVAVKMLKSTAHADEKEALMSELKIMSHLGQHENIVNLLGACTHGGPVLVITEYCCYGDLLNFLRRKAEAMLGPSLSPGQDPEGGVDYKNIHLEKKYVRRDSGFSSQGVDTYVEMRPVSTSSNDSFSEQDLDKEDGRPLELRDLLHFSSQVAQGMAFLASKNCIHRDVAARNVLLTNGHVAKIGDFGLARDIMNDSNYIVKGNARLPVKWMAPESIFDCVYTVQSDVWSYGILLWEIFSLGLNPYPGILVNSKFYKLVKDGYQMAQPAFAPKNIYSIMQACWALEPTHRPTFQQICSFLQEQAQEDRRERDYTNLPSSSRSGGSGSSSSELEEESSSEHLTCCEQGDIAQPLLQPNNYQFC

Cc1ccc(NC(=O)c2ccc(CN3CCN(C)CC3)c(C(F)(F)F)c2)cc1NC(=O)c1cccc(-c2cccnc2)c1
inhibition of growth at 1 µM [1]: 84% | IC50 [2]: 900 nM | growth inhibition (GI) (RAW264.7): inactive

Cc1ccc(NC(=O)c2cccc(C(F)(F)F)c2)cc1NC(=O)c1cncc(-c2cnn(C)c2)c1
AUC(0-t) [3]: 6.94 µM·h | half-life [4]: 52.2 min | AUC(0-t) [5]: 2.24 µM·h | Tmax [6]: 30 min | Cmax [7]: 4600 nM | Papp A→B at 1 h, 10 µM [8]: 12.5 ×10⁻⁶ cm/s | inhibition of growth at 1 µM [1]: 96% | remaining at 0.5 h, 1 µM [9]: 37% | remaining at 0.5 h, 1 µM [10]: 63% | IC50 [2]: 60 nM | Vd [11]: 1.1 L/kg | growth inhibition (GI) (RAW264.7): inactive | Papp B→A at 1 h, 10 µM [12]: 32.5 ×10⁻⁶ cm/s | Cmax [13]: 3550 nM | bioavailability [14]: 64% | clearance [15]: 31 mL/min/kg | half-life [16]: 108 min

Cc1ccc(C(=O)N(C)c2ccc(CN3CCN(C)CC3)c(C(F)(F)F)c2)cc1NC(=O)c1cccc(-c2cccs2)c1
IC50 [2]: 5900 nM

Cc1ccc(NC(=O)c2ccc(CN3CCN(C)CC3)c(C(F)(F)F)c2)cc1NC(=O)c1cccc(-c2ccccn2)c1
inhibition of growth at 1 µM [1]: 31% | IC50 [2]: 15000 nM | growth inhibition (GI) (RAW264.7): inactive

Cc1ccc(C(=O)Nc2ccc(CN3CCN(C)CC3)c(C(F)(F)F)c2)cc1N(C)C(=O)c1cccc(-c2cccs2)c1
IC50 [2]: > 10000 nM

Cc1ccc(NC(=O)c2ccc(CN3CCN(C)CC3)c(C(F)(F)F)c2)cc1NC(=O)c1cccc(-c2cncnc2)c1
inhibition of growth at 1 µM [1]: 76% | IC50 [2]: 5970 nM | growth inhibition (GI) (RAW264.7): inactive

CN1CCN(Cc2ccc(NC(=O)c3ccc(Cl)c(NC(=O)c4cccc(-c5cccs5)c4)c3)cc2C(F)(F)F)CC1
inhibition of growth at 1 µM [1]: -7% | IC50 [2]: 190 nM | inhibition of growth at 1 µM (RAW264.7): 8%

Cc1ccc(NC(=O)c2ccc(CN3CCN(C)CC3)c(C(F)(F)F)c2)cc1NC(=O)c1cccc(-c2cccs2)c1
IC50 [2]: 1680 nM

Cc1ccc(C(=O)Nc2ccc(CN3CCN(C)CC3)c(C(F)(F)F)c2)cc1NCc1cccc(-c2cccs2)c1
IC50 [2]: > 10000 nM

Cc1ccc(C(=O)Nc2ccc(CN3CCN(C)CC3)c(Cl)c2)cc1NC(=O)c1cccc(-c2cccs2)c1
inhibition of growth at 1 µM [1]: 20% | IC50 [2]: 2700 nM | inhibition of growth at 1 µM (RAW264.7): 4%

Cc1ccc(C(=O)Nc2ccc(CN3CCN(C)CC3)c(C(F)(F)F)c2)cc1NC(=O)c1cccc(-c2cncnc2)c1
inhibition of growth at 1 µM [1]: 64% | IC50 [2]: 310 nM | inhibition of growth at 1 µM (RAW264.7): 9%

Cc1ccc(C(=O)Nc2ccc(CN3CCN(C)CC3)c(C(F)(F)F)c2)cc1NC(=O)c1cccc(-c2cccnc2)c1
inhibition of growth at 1 µM [1]: 61% | IC50 [2]: 210 nM | inhibition of growth at 1 µM (RAW264.7): 6%

Cc1ccc(NC(=O)c2ccc(CN3CCN(C)CC3)c(C(F)(F)F)c2)cc1NC(=O)c1cccc(-c2cnn(C)c2)c1
AUC(0-t) [3]: 0.16 µM·h | half-life [4]: 13.8 min | remaining at 4 h, 1 µM [17]: 67% | AUC(0-t) [5]: 0.27 µM·h | Tmax [6]: 15 min | Cmax [7]: 160 nM | remaining at 4 h, 1 µM [18]: 95% | inhibition of growth at 1 µM [1]: 81% | remaining at 0.5 h, 1 µM [9]: 46 to 47% | remaining at 0.5 h, 1 µM [10]: 7% | clearance [19]: 210 mL/min/kg | Drug metabolism (Liver [20]): Metabolite_Detected | IC50 [2]: 740 nM | Vd [11]: 4.23 L/kg | growth inhibition (GI) (RAW264.7): inactive | Cmax [13]: 850 nM | solubility kinetic at 1 h [21]: 4.7 µM (≈ 2.78 µg/mL) | bioavailability [14]: 11% | clearance [15]: 210 mL/min/kg | half-life [16]: 79.2 min

Cc1ccc(NC(=O)c2cccc(C(F)(F)F)c2)cc1NC(=O)c1cnc(N)nc1
Papp A→B at 1 h, 10 µM [8]: 0.1 ×10⁻⁶ cm/s | inhibition of growth at 1 µM [1]: 86% | remaining at 0.5 h, 1 µM [9]: 91% | remaining at 0.5 h, 1 µM [10]: 65% | IC50 [2]: 820 nM | growth inhibition (GI) (RAW264.7): inactive | Papp B→A at 1 h, 10 µM [12]: 5.3 ×10⁻⁶ cm/s

Cc1ccc(CNc2ccc(CN3CCN(C)CC3)c(C(F)(F)F)c2)cc1NC(=O)c1cccc(-c2cccs2)c1
IC50 [2]: 270 nM

Cc1ncc(NC(=O)c2cccc(C(F)(F)F)c2)cc1NC(=O)c1cncc(-c2cnn(C)c2)c1
Papp ([8]; caco-2, 1 h, 10 µM): 0.5 ×10⁻⁶ cm/s | inhibition of growth at 1 µM [1]: 87% | remaining at 0.5 h, 1 µM [9]: 60% | remaining at 0.5 h, 1 µM [10]: 57% | IC50 [2]: 180 nM | growth inhibition (GI) (RAW264.7): inactive | Papp ([12]; caco-2, 1 h, 10 µM): 36.3 ×10⁻⁶ cm/s

Cc1ccc(NC(=O)c2ccc(CN3CCN(C)CC3)c(C(F)(F)F)c2)cc1NC(=O)c1cccc(-c2ccncc2)c1
inhibition of growth at 1 µM [1]: 72% | IC50 [2]: 390 nM | growth inhibition (GI) (RAW264.7): inactive

Cc1ccc(C(=O)Nc2ccc(CN3CCN(C)CC3)cc2)cc1NC(=O)c1cccc(-c2cccs2)c1
inhibition of growth at 1 µM [1]: 11% | IC50 [22]: > 10000 nM | IC50 [2]: > 10000 nM | inhibition of growth at 1 µM (RAW264.7): 8%

Cc1ccc(C(=O)Nc2ccc(CN3CCN(C)CC3)c(C(F)(F)F)c2)cc1NC(=O)c1cccc(-c2cccs2)c1
inhibition of growth at 1 µM [1]: 22% | IC50 [2]: 440 nM | inhibition of growth at 1 µM (RAW264.7): 7%

Cc1ccc(NC(=O)c2ccc(CN3CCN(C)CC3)c(C(F)(F)F)c2)cc1NC(=O)c1cccc(-c2cn[nH]c2)c1
Ratio IC50 (Homo sapiens): > 40 | inhibition of growth at 1 µM [1]: 80% | IC50 [22]: < 0.5 nM | IC50 [2]: 20 nM | growth inhibition (GI) (RAW264.7): inactive

Cc1ccc(NC(=O)c2ccc(CN3CCN(C)CC3)c(C(F)(F)F)c2)cc1NC(=O)c1cccc(-c2nn[nH]n2)c1
inhibition of growth at 1 µM [1]: 2.4% | IC50 [2]: 7500 nM | growth inhibition (GI) (RAW264.7): inactive

Cc1ccc(NC(=O)c2cccc(C(F)(F)F)c2)cc1NC(=O)c1cccc(-c2cnn(C)c2)c1
remaining at 0.5 h, 1 µM [9]: 68% | remaining at 0.5 h, 1 µM [10]: 74% | IC50 [2]: 130 nM | growth inhibition (GI) (RAW264.7): inactive

Cc1ccc(NC(=O)c2ccc(CN3CCNCC3)c(C(F)(F)F)c2)cc1NC(=O)c1cccc(-c2cnn(C)c2)c1
inhibition of growth at 1 µM [1]: 44% | remaining at 0.5 h, 1 µM [9]: 85% | remaining at 0.5 h, 1 µM [10]: 72% | Drug metabolism (Liver [23]): Metabolite_Detected | IC50 [2]: 3000 nM
